Screens: PubChem, several laboratories
RORa activator – activators of orphan receptor RORA, primary screen, cell-based, luminescence; Nuclear receptor ROR-alpha (Homo sapiens), P35398; CHO-K1 Gal4-RORA LBD luciferase reporter; percent increase over mock-subtracted basal signal; activation, % at 10 µM; 65,000 compounds, 1.5% hits;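 active = activation above the mean of all tested compounds plus 3 SD, cut at about 49% in these data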;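 also: 0% = DMSO-treated RORA cells and 100% = added signal equal to DMSO minus mock-transfected cells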
M1 agonist – M1 muscarinic receptor agonists, primary screen, CHO-M1 cells, Fluo-4 calcium, agonist mode | Muscarinic acetylcholine receptor M1 | Fluo-4 calcium fluorescence; stronger effect = higher value | B-score at 10 µM | 64,000 compounds, 3% hits;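 active = fluorescence rise, raw or as B-score row- and column-corrected plate score, outside the 99.7% band of its plate's samples, either direction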
S1P1 ag-PAM – S1P1 agonists and agonism potentiators, primary screen, cell-based, primary and confirmation screens, CRE-bla reporter. Sphingosine 1-phosphate receptor 1 (Homo sapiens), P21453. S1P1 CRE-bla cells, forskolin, beta-lactamase FRET, potentiator mode; S1P1 agonist co-added at EC20, 2 nM; 100% = saturating reference agonist, 0% = basal. activation, % at 9.5 µM. 56,000 compounds, 0.57% hits. AID 449, 2006;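 active = activation above a cutoff set at the mean activation of all tested compounds plus 3 SD, cut at about 54% in these data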;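 also: forskolin at 4 µM as EC80 and the EC20 agonist is SEW2871; 100% = SEW2871 at its EC100 plus forskolin at EC80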
Target sequence (P21453 whole entry, looked up): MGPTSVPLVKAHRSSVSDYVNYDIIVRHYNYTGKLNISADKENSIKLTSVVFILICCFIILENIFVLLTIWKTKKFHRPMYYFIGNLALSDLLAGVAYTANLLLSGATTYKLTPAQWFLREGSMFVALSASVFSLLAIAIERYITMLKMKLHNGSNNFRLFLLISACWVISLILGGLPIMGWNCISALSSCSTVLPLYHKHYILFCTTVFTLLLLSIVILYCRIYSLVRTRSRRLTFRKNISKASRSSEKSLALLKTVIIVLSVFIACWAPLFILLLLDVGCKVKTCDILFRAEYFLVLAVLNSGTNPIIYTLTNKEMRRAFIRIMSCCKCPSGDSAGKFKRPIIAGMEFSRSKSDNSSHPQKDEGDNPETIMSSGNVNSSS
M1 antagonist – antagonists of rat M1 muscarinic receptor | Muscarinic acetylcholine receptor M1 (Rattus norvegicus), P08482 | CHO-M1 cells, Fluo-4 calcium, ACh EC80 antagonist mode; stronger effect = lower value | B-score at 10 µM | 64,000 compounds, 3.4% hits;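 active = calcium fluorescence response, raw or row-and-column corrected B-score, differing from the plate sample mean either way at a set confidence level, mostly lower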
S1P3 agonist – human S1P3 receptor agonists, primary screen, cell-based, primary and confirmation, NFAT-BLA reporter. Sphingosine 1-phosphate receptor 3 (Homo sapiens), Q99500. S1P3 NFAT-BLA reporter cells, agonism, FRET ratio; relative to 1 µM S1P, basal subtracted. activation, % at 4.5 µM. 60,000 compounds, 0.1% hits. AID 373, 2006;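 active = activation above the screen-wide mean plus 3 SD, cut at about 4.5% in these data, passing the limit was not always enough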
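Benchmarks: high control 1 µM S1P / System: stable CHO line with human S1P3, Gα16, NFAT-BLA reporter / Dosing: single compound concentration, 4.5 µM final / Timing: 4 h compound at 37 °C, 2 h substrate at RT / Measured by: FRET β-lactamase substrate fluorescence, excitation 405 nm, 460/535 nm emission ratio, background-subtracted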
SF1 activator – activators of human SF-1, primary screen, cell-based, CHO-K1, Gal4-SF-1 LBD, luciferase luminescence | CHO-K1 Gal4-SF-1 LBD luciferase reporter; % increase over DMSO SF-1-specific signal | Steroidogenic factor 1 (Homo sapiens), Q13285 | AID 522, 2006 | 65,000 compounds, 1.9% hits | activation, % at 10 µM;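 active = activation above the mean activation of all tested compounds plus 3 SD, cut at about 50% in these data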
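Test system: CHO-K1 cells co-transfected with Gal4 DBD–human SF-1 LBD, 5xGal4 luciferase reporter. Quantity: 4,000 cells per well. Compound: 10 µM only. Incubation: compound added 1 h post-seeding, 20 h exposure at 37 °C, 5% CO2. Detection: SteadyLite luciferase luminescence. Replication: one test per compound.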
Numbers without * were called inactive; x = no result given. In the library only some 8.8% were active in any assay of this set; here they are far more common.

SMILES	RORa activator	M1 agonist	S1P1 ag-PAM	M1 antagonist	S1P3 agonist	SF1 activator
O=C(Nc1ccccc1)N1CC=C(c2ccccc2)CC1	49*	0.35	x	0.15	1	87*
O=C(Nc1nc(-c2ccc(S(=O)(=O)N3CCCC3)cc2)cs1)c1ccco1	28	0.57	x	0.42	0	3
CS(=O)(=O)N(CC(=O)NC1CCCC1)c1ccc2c(c1)OCCO2	-8	0	9	-0.51	-1	0
COc1ccccc1OCC(=O)Nc1cccc(-c2nc3ccccc3o2)c1	20	0.47	2	-0.087	0	61*
CCOC(=O)CSc1nc2cc(C)ccc2cc1C#N	71*	-0.42	24	0.13	0	85*
Cc1nn(Cc2ccc(Cl)c(Cl)c2)c(C)c1NC(=O)c1cc(-c2ccco2)on1	-2	0.0082	96*	-0.4	-1	-42
CCOC(=O)c1c(C)nc(-c2ccccc2)nc1NC(C)=O	25	-0.24	-29	-0.089	-1	26
CCn1c(CC(C)C)n[nH]c1=S	0	-0.22	-11	0.024	0	0
O=C(COc1ccc(F)cc1Br)N1CCc2ccccc21	30	2.2	34	0.62	1	51*
Cc1cccc(-n2ncc3c(NCc4ccccc4)ncnc32)c1	78*	-0.45	18	-1.5	0	82*
Cc1cc(C)n2cc(CSCc3ccco3)nc2n1	10	-0.2	2	-0.32	0	12
c1ccc(Nc2ncnc3c2oc2ccccc23)cc1	27	0.43	x	-0.53	0	65*
Oc1ccc(-c2nnc(SCC3CCCCC3)o2)cc1	59*	0.0085	113*	-0.065	3	64*
COc1nc(C)ccc1-c1noc(-c2ccccn2)n1	61*	0.66	-7	-0.12	-2	22
Cc1cc(Nc2ccccc2N2CCOCC2)n2ncnc2n1	3	0.28	-43	0.45	1	-17
COc1cc(C2N3CC4(C)CN2CC(C)(C3)C4)ccc1O (stereo not given)	-7	-0.39	x	0.37	x	0
CN1CCN(C(=O)Cn2c(=O)oc3cc(S(=O)(=O)NCc4ccccc4)ccc32)CC1	-7	0.014	-8	0.026	-1	-1
Fc1ccc(CSc2nnc(-c3cccs3)o2)cc1	25	0.8	44	0.13	6	43
NC(=O)c1ccsc1NC(=O)C1CCCCC1	11	-1.2	-23	1	-1	20
OC(COc1ccc2ccccc2c1Cl)CN1CCOCC1 (stereo not given)	49	0.27	-14	0.0084	-1	54*
COc1ccc(CC(=O)N2CCN(c3ccccn3)CC2)cc1	3	-0.98	8	0.2	0	-8
CCOC(=O)c1nn(-c2ccc3c(c2)CCN3C(C)=O)cc1O	58*	-0.24	x	0	x	65*
O=C(Nc1ccc2c(c1)OCO2)c1cncc(Br)c1	14	2	6	-0.0039	-2	53*
Cc1ccc(-c2noc(-c3cccs3)n2)cc1	38	-0.27	20	-0.4	-1	26
Cc1csc(NC(=O)c2ccco2)n1	32	-0.14	1	0.42	-1	16
SMILES	RORa activator	M1 agonist	S1P1 ag-PAM	M1 antagonist	S1P3 agonist	SF1 activator
CCOc1ccc(N2CC(C(=O)Nc3ncccc3C)CC2=O)cc1 (stereo not given)	-16	1.1	x	0.15	x	3
COCCOC(=O)c1[nH]c2c(c1C)C(=O)CC(c1cc(OC)ccc1OC)C2 (stereo not given)	75*	0.44	7	0.67	-1	7
CC(NS(=O)(=O)c1ccccc1)C(N)=O (stereo not given)	-19	0.22	-3	0	0	-10
Cc1sc(NC(=O)c2cccs2)c(C(N)=O)c1C	45	0.5	-22	0.0059	-1	51*
O=C(Nc1cccc(F)c1)N1CC=C(n2c(=O)[nH]c3ccccc32)CC1	1	-0.18	22	-0.89	-1	1
Cn1c(C(=O)NCCc2c[nH]c3ccccc23)cc2sccc21	74*	0.0055	10	-0.0007	-1	79*
CCOC(=O)N1CCN(C(=O)c2nc3ccccc3s2)CC1	23	-0.3	17	0.44	-1	32
Cc1ccsc1C(=O)OCC(=O)NCC1CCCO1 (stereo not given)	22	-0.12	4	1.2	-1	4
COCCCNS(=O)(=O)c1ccc2c(c1)CCN2C(C)=O	-1	-0.85	x	-0.36	x	14
CCOC(=O)c1c(C)nc2sccn12	-17	-0.32	x	0	-1	4
O=c1oc2ccccc2n1CSc1nc2ccccc2s1	66*	0.11	8	-0.11	0	52*
Cc1cccc(-n2ncc3c(NCc4cccs4)ncnc32)c1	46	0.16	-5	0.043	-1	22
Cc1ccc2c(c1)C1C=CCC1C(C(=O)O)N2 (stereo not given)	0	-0.56	3	-0.012	-1	3
OC(CNC1CCCCC1)CN1CCN(CC(O)CNC2CCCCC2)CC1 (stereo not given)	-13	-0.36	-5	0.48	-3	-11
CCC(=O)Nc1nc2ccc3nc(C)sc3c2s1	82*	0.36	-16	0.061	0	56*
O=C1N2CCSC2=NC1(Nc1nccs1)C(F)(F)F (stereo not given)	-1	-3	-18	0.54	0	14
COc1ccc(C(=O)/C=C/Nc2cccc(C)n2)cc1OC	13	1.9	23	-0.57	1	88*
CC(C)N(C)C1CCN(C(=O)Nc2ccc(Cl)c(Cl)c2)CC1	10	-0.35	7	-0.25	1	2
C=C(C)CSc1nnc(-c2ccccc2)n1N	8	-0.029	x	-0.59	-2	17
O=C(NCCc1c[nH]c2ccccc12)c1cccnc1	20	0	x	1.7	0	6
O=C(c1cc(-c2ccc3c(c2)OCO3)on1)N1CCN(c2ccccc2)CC1	70*	-0.017	0	-2	-1	36
